One data set deals with C. albicans (ATCC 90028). In words: In vitro anticandidal activity, broth dilution. The conditions noted are these: Candida albicans, ATCC90028, 24 h, read-out: IC50 ± S.D, C. albicans. The format is cell-based. The method in brief: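 Broth dilution followed the NCCLS protocol. Test compound in DMSO was diluted in PBS, then tested at 1000 to 7.8 μg mL−1 in SD broth with about 2.5 × 10^3 cells per mL in 96-well plates. Plates were shaken 24 h at 30 °C, 150 rpm, and read at OD580. IC50 was the concentration halving absorbance versus untreated cells, taken from a log10 concentration versus % inhibition plot. Triplicates were run on separate occasions, with fluconazole as positive control.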
For orientation: Dilution methods test growth across graded concentrations, often in twofold steps.

The subject of another data set is C. albicans. In words: Growth curve studies. In kind it is cell-based, Candida albicans. The method in brief:
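C. albicans revived on SD agar and pre-grown 16 h at 30 °C in SD broth. About 2 × 10^3 cells per mL were inoculated into 50 mL SD medium containing test compound at 2MIC, MIC or MIC/2, then shaken at 30 °C, 160 rpm. Fluconazole at 31.25 μg mL−1 and untreated cells served as controls. OD600 was read on 1 mL aliquots every 2 h from 0 to 24 h.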

The subject of data set [1] is ergosterol content in C. albicans ATCC 90028. The data set can be described thus: Sterol estimation assay. In kind it is cell-based, Candida albicans. The conditions noted are these: vs untreated cells.
Data set [2] deals with human embryonic kidney (HEK-293) cells. The data set can be described thus: Cytotoxicity by MTT assay. In kind it is cell-based. The conditions noted are these: HEK-293, 100 μg mL^−1, 24 h. The method in brief: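 HEK-293 cells grown as monolayers in DMEM with 10% FBS, penicillin and streptomycin, 37 °C, 5% CO2, at most 30 passages. Seeded at about 8 × 10^3 cells per well, 24 h before dosing. Test compound (DMSO stock diluted in PBS) given at 10–200 μg mL−1 for 24 h at 37 °C. Serum-free medium, then MTT (5 mg mL−1 in PBS), 4 h. Formazan dissolved in DMSO, A570 read. Triplicate; viability relative to untreated cells.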

Another data set is described as follows: Hemolytic assay. The conditions noted are these: human, human red blood cells (erythrocyte suspension in PBS). In kind it is cell-based. An outline of the steps: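 Fresh human blood was collected in EDTA and spun 10 min at 2000 rpm. Erythrocytes were washed three times in PBS and made to a 10% (v/v) suspension, then diluted 1:10. Equal volumes of cells and test compound dilution series in PBS were incubated in triplicate for 1 h at 37 °C and re-centrifuged. Supernatant A450 was expressed relative to buffer (0%) and 1% Triton X-100 (100% lysis). Fluconazole was the reference.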

A further data set has as its system C. tropicalis (ATCC 750). In words: In vitro anticandidal activity, broth dilution. The format is cell-based, Candida tropicalis. The conditions noted are these: ATCC 750, 24 h, OD 580 nm.

In brackets after ≈: the same amount, converted by molar mass. Some results are limits rather than exact numbers.

By IC50 is commonly meant the concentration at which inhibition is half-maximal. In the case of `CCOC(=O)c1nc2ccccc2c(=O)n1Cc1cn(-c2ccc(C)cc2)nn1` [Compound 5n, Ethyl 4-oxo-3-((1-p-tolyl-1H-1,2,3-triazol-4-yl)methyl)-3,4-dihydroquinazoline-2-carboxylate], the IC50 in the data set with C. albicans (ATCC 90028) was determined as 14.6 ± 2.1 µg/mL (≈ 37.5 µM). For the same compound, in the data set on C. albicans (2MIC and MIC, 24 h), the “growth of Candida cells” value is on record as “did not show any significant growth”. In the data set with C. albicans (no significant growth after 24 h at higher concentrations), the nature of inhibition entry is reported as “fungicidal”. Also, the “time after which growth was observed” value in the data set with C. albicans (sub-MIC (MIC/2), standard C. albicans strain) was 7 h. Also, the “decrease in ergosterol content” value in data set [1] (2MIC (500 μg mL^−1)) is given as 57%; in data set [1] (MIC (250 μg mL^−1)), 55%; in data set [1] (MIC/2 (125 μg mL^−1)), 48%. Besides, in data set [2], the “cell viability (MTT)” value was “no significant decrease in cell viability”. Besides, the hemolysis at 1 h, 1000 μg mL^−1 in the data set “Hemolytic assay” was 41.2%.

Consider `CCOC(=O)c1nc2ccccc2c(=O)n1Cc1cn(-c2cccc(Cl)c2)nn1` [Compound 5g, Ethyl 3-((1-(3-chlorophenyl)-1H-1,2,3-triazol-4-yl)methyl)-4-oxo-3,4-dihydroquinazoline-2-carboxylate], for which the IC50 in the data set on C. albicans (ATCC 90028) was found to be 65.6 ± 3.2 µg/mL (≈ 160 µM). In addition, the “IC50 ± S.D, C. tropicalis” value with C. tropicalis (ATCC 750) was found to be 28.2 ± 2.2 µg/mL (≈ 68.8 µM). For the same compound, the “cell viability (MTT)” value in data set [2] is recorded as “no significant decrease in cell viability”. The same compound gave a hemolysis at 1 h, 1000 μg mL^−1 in the data set “Hemolytic assay” of less than 20%.

For the compound `O=C(O)c1nc2ccccc2c(=O)n1Cc1cn(-c2ccccc2F)nn1` [Compound 6c, 3-((1-(2-Fluorophenyl)-1H-1,2,3-triazol-4-yl)methyl)-4-oxo-3,4-dihydroquinazoline-2-carboxylic acid], the IC50 in the data set on C. albicans (ATCC 90028) came to 101 ± 3.7 µg/mL (≈ 276 µM). The “cell viability (MTT)” value in data set [2] is listed as “no significant decrease in cell viability”. The same compound came in with a hemolysis at 1 h, 1000 μg mL^−1 in “Hemolytic assay” of less than 20%.

Regarding `CCOC(=O)c1nc2ccccc2c(=O)n1Cc1cn(-c2ccccc2OC)nn1` [Compound 5e, Ethyl 3-((1-(2-methoxyphenyl)-1H-1,2,3-triazol-4-yl)methyl)-4-oxo-3,4-dihydroquinazoline-2-carboxylate], the IC50 in the data set on C. albicans (ATCC 90028) is 18.6 ± 3.4 µg/mL (≈ 45.9 µM). Besides, the “cell viability (MTT)” value in data set [2] is reported as “no significant decrease in cell viability”. This compound had a hemolysis at 1 h, 1000 μg mL^−1 in “Hemolytic assay” of less than 20%.

(Values after publication PMC9090800 (RSC Advances, 2018).)
